2 molecules from ChEMBL document CHEMBL1124186, “Synthesis and evaluation of tylosin-related macrolides modified at the aldehyde function: a new series of orally effective antibiotics” (1988) can be followed below.

One test relates to Haemophilus influenzae. The test is described as follows: In vitro antimicrobial activity against Haemophilus influenzae. The format is functional.
Test [1] relates to Staphylococcus aureus. The test is described as follows: In vitro antimicrobial activity against Staphylococcus aureus X1. Format: functional.
The test system of test [2] is Streptococcus pneumoniae. The test is described as follows: In vivo effective dose against experimental infections in mice Streptococcus pneumoniae park when administered orally. Format: functional. The following applies: po.
In test [3] the test system is Streptococcus pneumoniae. The test is described as follows: In vivo effective dose against experimental infections in mice Streptococcus pneumoniae park when administered sc. The format is functional.
Test [4] has as its system Streptococcus pyogenes. The test is described as follows: In vivo effective dose against experimental infections in rodent caused by Streptococcus pyogenes C203 when administered sc. Format: functional.
The test system of test [5] is Streptococcus pneumoniae. Briefly: In vitro antimicrobial activity against Streptococcus pneumoniae. The format is functional.
The subject of test [6] is Staphylococcus epidermidis. Briefly: In vitro antimicrobial activity against Staphylococcus epidermidis EPI1. The format is functional.
Another test concerns Enterococcus faecium. Briefly: In vitro antimicrobial activity against Streptococcus faecium X66. Format: functional, streptococcus fae-cium.
Test [7] concerns Streptococcus pyogenes. The test is described as follows: In vitro antimicrobial activity against Streptococcus pyogenes C203. Format: functional.
In test [8] the test system is Streptococcus pyogenes. The test is described as follows: In vivo effective dose against experimental infections in rodent caused by Streptococcus pyogenes C203 when administered orally. The format is functional. The following applies: po.
For test [9], the system named is Mus musculus. The test is described as follows: Peripheral plasma levels in mice after oral administration of 100 mg/kg dose for 0.5 hr. Format: functional, organism-based. Set-up: dose 100 mg/kg. The essentials:
(§1)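 Mice were given the compound orally and sampled for peripheral plasma at each time point. Plasma was assayed microbiologically against Micrococcus luteus seeded in Antibiotic Medium 1. Inhibition zone sizes were read, and concentrations were calculated from each compound's own standard curve. Each value is the mean of five mice per time point.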

For test [10], the system named is Mus musculus. The test is described as follows: Peripheral plasma levels in mice after oral administration of 100 mg/kg dose for 1 hr. More on the design: dose 100 mg/kg. The format is functional, organism-based. The method, boiled down: as §1
The test system of test [11] is Mus musculus. Briefly: Peripheral plasma levels in mice after oral administration of 100 mg/kg dose for 2 hr. Set-up: dose 100 mg/kg. The format is functional, organism-based. The essentials:
as §1

In test [12] the test system is Rattus norvegicus. The test is described as follows: Peripheral plasma levels in rats after oral administration of 100 mg/kg dose for 0.25 hr. The format is functional, organism-based. More on the design: dose 100 mg/kg. The essentials:
(§2)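 Rats received 100 mg/kg orally and were sampled for peripheral plasma. Concentrations were measured by Micrococcus luteus agar-diffusion microbiological assay in Antibiotic Medium 1, with zone sizes converted using the standard curve for the appropriate compound. Each value is the average of three rats per time point.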

The test system of test [13] is Rattus norvegicus. The test is described as follows: Peripheral plasma levels in rats after oral administration of 100 mg/kg dose for 0.5 hr. The format is functional, organism-based. More on the design: dose 100 mg/kg. The method, boiled down: as §2
Test [14] relates to Rattus norvegicus. Briefly: Peripheral plasma levels in rats after oral administration of 100 mg/kg dose for 1 hr. Set-up: dose 100 mg/kg. The format is functional, organism-based. The method, boiled down: as §2
The subject of test [15] is Rattus norvegicus. Briefly: Peripheral plasma levels in rats after oral administration of 100 mg/kg dose for 2 hr. Format: functional, organism-based. More on the design: dose 100 mg/kg. The essentials: as §2
In test [16] the test system is Rattus norvegicus. The test is described as follows: Peripheral plasma levels in rats after oral administration of 100 mg/kg dose for 4 hr. The format is functional, organism-based. More on the design: dose 100 mg/kg. The essentials:
as §2

The test system of test [17] is Streptococcus pneumoniae. Briefly: In vivo effective dose against experimental infections in mice Strep. pneumoniae park when administered sc. The format is functional.
Test [18] has as its system Streptococcus pneumoniae. Briefly: In vivo effective dose against experimental infections in mice Strep. pneumoniae park when administered orally. Format: functional. The following applies: po.
The test system of test [19] is Staphylococcus aureus. Briefly: In vivo effective dose against experimental infections in mice Staphylococcus aureus X1 when administered orally. Format: functional. The following applies: po.
Test [20] relates to Staphylococcus aureus. Briefly: In vivo effective dose against experimental infections in mice Staphylococcus aureus X1 when administered sc. Format: functional.

SMILES strings stand for the structures. In brackets after ≈: the same amount, converted by molar mass.

Take `CC[C@H]1OC(=O)C[C@@H](O)[C@H](C)[C@@H](O[C@@H]2O[C@H](C)[C@@H](O)[C@H](N(C)C)[C@H]2O)[C@@H](CCOc2ccc(Oc3ccccc3)cc2)C[C@@H](C)C(=O)/C=C/C(C)=C/[C@@H]1CO[C@@H]1O[C@H](C)[C@@H](O)[C@@H](OC)[C@H]1OC`: the MIC with Haemophilus influenzae was 16 µg/mL (≈ 17 µM); with Staphylococcus aureus [1], 0.5 µg/mL (≈ 0.531 µM); in the test with Streptococcus pneumoniae [5], 0.25 µg/mL (≈ 0.265 µM); in test [6], 0.5 µg/mL (≈ 0.531 µM); with Enterococcus faecium it was 0.5 µg/mL (≈ 0.531 µM); in the test on Streptococcus pyogenes [7], 0.25 µg/mL (≈ 0.265 µM). The ED50 is 38 mg/kg with Streptococcus pneumoniae [2], over 20 mg/kg in the test on Streptococcus pneumoniae [3], over 10 mg/kg in the test on Streptococcus pyogenes [4] and 29 mg/kg with Streptococcus pyogenes [8].

Consider `CC[C@H]1OC(=O)C[C@@H](O)[C@H](C)[C@@H](O[C@@H]2O[C@H](C)[C@@H](O)[C@H](N(C)C)[C@H]2O)[C@@H](CCN2CCCCCCC2)C[C@@H](C)C(=O)/C=C/C(C)=C/[C@@H]1CO[C@@H]1O[C@H](C)[C@@H](O)[C@@H](OC)[C@H]1OC`, for which the MIC was found to be 8 µg/mL (≈ 9.2 µM) against Haemophilus influenzae; 0.5 µg/mL (≈ 0.575 µM) with Staphylococcus aureus [1]; 0.25 µg/mL (≈ 0.288 µM) against Streptococcus pneumoniae [5]; 0.5 µg/mL (≈ 0.575 µM) in [6]; 4 µg/mL (≈ 4.6 µM) against Enterococcus faecium; 0.25 µg/mL (≈ 0.288 µM) against Streptococcus pyogenes [7]. In addition, the Concentration in the test with Mus musculus [9] came out at 0.1 µg/mL; in the test with Mus musculus [10], 0.1 µg/mL; with Mus musculus [11], 0.1 µg/mL; in the test with Rattus norvegicus [12], 0.3 µg/mL; in the test with Rattus norvegicus [13], 0.4 µg/mL; in the test on Rattus norvegicus [14] it was 0.2 µg/mL. The Concentration turned out to be 1.1 µg/mL in the test on Rattus norvegicus [15] and 0.2 µg/mL in the test with Rattus norvegicus [16]. Further, the ED50 was over 20 mg/kg with Streptococcus pneumoniae [17]; over 50 mg/kg with Streptococcus pneumoniae [18]; 0.9 mg/kg in the test with Streptococcus pyogenes [4]; 25 mg/kg in the test on Staphylococcus aureus [19]; 2 mg/kg in the test on Staphylococcus aureus [20]; 20 mg/kg with Streptococcus pyogenes [8].
